According to ChEMBL document CHEMBL5143677, “Small molecule NSAID derivatives for impairing powerhouse in cancer cells” (Bioorg Med Chem, 2022):
pIC50: −log10 of the molar value. Active and inactive are the calls of the source. No cut-off for these calls is given here.

Experiments:
[1] = test system: MCF7; test: Induction of mitochondrial outer membrane damage in human MCF7 cells assessed as morphological changes by measuring appearance of threadlike structure at IC50 measured after 24 hrs by mitotracker red based confocal microscopy; format: cell-based
[2] = test system: MCF7; test: Induction of mitochondrial outer membrane damage in human MCF7 cells assessed as increase in mitochondrial depolarization by measuring reduction in red fluorescence measured after 24 hrs by TMRM dye based confocal microscopy; format: cell-based
Method in brief: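 Mitochondrial damage probe: after 24 h exposure MCF7 cells loaded with TMRM, which stains undamaged mitochondria and is effluxed after damage; red fluorescence read by confocal microscopy against non-treated cells.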

[3] = test system: MCF7; test: Induction of apoptosis in human MCF7 cells assessed as reduction in Bcl-2 expression measured after 24 hrs by Western blot analysis; format: functional, cell-based
Method in brief: (§1)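 MCF7 cells treated 24 h; whole-cell proteins separated by gel electrophoresis and Bcl-2 and caspase-3 detected by Western blot, compared with control cells.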

[4] = test system: MCF7; test: Induction of mitochondrial outer membrane damage in human MCF7 cells assessed as increase in mitochondrial depolarization by measuring increase in green fluorescence measured after 24 hrs by JC1 dye based confocal microscopy; format: cell-based
Method in brief: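 MCF7 cells treated 24 h, then incubated with JC1 (green monomer emission 525 nm, red aggregate 590 nm); confocal imaging, depolarization expressed as J-monomer:J-aggregate ratio versus non-treated control.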

[5] = test system: MCF7; test: Induction of mitochondrial outer membrane damage in human MCF7 cells assessed as morphological changes by measuring elongated mitochondria at IC50 measured after 24 hrs by mitotracker red based confocal microscopy; format: cell-based
[6] = Cytotoxicity against human RPE-1 cells assessed as reduction in cell viability measured after 24 hrs by MTT assay; format: toxicity, cell-based; settings: RPE-1 cells (TERT-RPE1)
[7] = test system: MCF7; test: Induction of ROS generation in human MCF7 cells assessed as increase in green fluorescence measured after 24 hrs by H2DCFDA dye based confocal microscopy relative to control; format: functional
Method in brief: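 After 24 h treatment, MCF7 cells stained with H2DCFDA, which reacts with sub-cellular ROS to give green fluorescent DCF; imaged by confocal microscopy; green signal expressed as fold over non-treated control cells.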

[8] = test system: MCF7; test: Induction of apoptosis in human MCF7 cells assessed as reduction in caspase-3 expression measured after 24 hrs by Western blot analysis; format: functional, cell-based; method in brief: as §1
[9] = test system: MCF7; test: Cytotoxicity against human MCF7 cells assessed as reduction in cell viability measured after 24 hrs by MTT assay; format: functional, cell-based; settings: MCF7, 24 h
[10] = test system: MCF7; test: Induction of apoptosis in human MCF7 cells assessed as increase in red fluorescence at IC50 measured after 24 hrs by propidium iodide staining based confocal laser scanning microscopy; format: functional, cell-based
Method in brief: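 Following 24 h treatment, MCF7 cells incubated with propidium iodide, which binds DNA of apoptotic and necrotic cells; red fluorescence read by confocal microscopy against non-treated cells.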

[11] = test system: MCF7; test: Induction of ROS generation in human MCF7 cells assessed as increase in red fluorescence at IC50 measured after 24 hrs by MitoSox dye based confocal microscopy; format: functional, cell-based
Method in brief: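 MCF7 cells exposed 24 h, then stained with MitoSox, which gives red fluorescence with sub-cellular superoxide; signal compared with non-treated control cells by confocal microscopy.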

[12] = test system: MCF7; test: Induction of mitochondrial outer membrane damage in human MCF7 cells assessed as morphological changes by measuring appearance of fragmented punctate structure at IC50 measured after 24 hrs by mitotracker red based confocal microscopy; format: cell-based

COc1ccc2c(c1)c(CC(=O)O)c(C)n2C(=O)c1ccc(Cl)cc1 [INDOMETHACIN]
Activity [1]: Active
Activity [2]: Active
Activity [3]: Active
Activity [4]: Active
Activity [5]: Active
IC50 at 24 h [6]: > 40 µM
fold change (FC) [7]: 2.4
Activity [8]: Active
pIC50 [9]: < 4.30

COc1ccc2c(c1)c(CC(=O)OCCCCC[P+](c1ccccc1)(c1ccccc1)c1ccccc1)c(C)n2C(=O)c1ccc(Cl)cc1
Activity [2]: Active
Activity [3]: Active
Activity [4]: Active
Activity [10]: Active
IC50 at 24 h [6]: 22 µM
Activity [11]: Active
Activity [12]: Active
fold change (FC) [7]: 2.4
Activity [8]: Active
pIC50 [9]: 6.00

COc1ccc2c(c1)c(CC(=O)OCCCCC[P+](c1ccc(C)cc1)(c1ccc(C)cc1)c1ccc(C)cc1)c(C)n2C(=O)c1ccc(Cl)cc1
IC50 at 24 h [6]: 10.2 µM
pIC50 [9]: 5.24

CC(C)Cc1ccc(C(C)C(=O)OCCCCC[P+](c2ccc(F)cc2)(c2ccc(F)cc2)c2ccc(F)cc2)cc1 (stereo not drawn)
IC50 at 24 h [6]: 35 µM
pIC50 [9]: < 4.30

COc1ccc2c(c1)c(CC(=O)OCCCCC[P+](c1ccc(F)cc1)(c1ccc(F)cc1)c1ccc(F)cc1)c(C)n2C(=O)c1ccc(Cl)cc1
IC50 at 24 h [6]: 11.2 µM
pIC50 [9]: 4.59

CC(C)Cc1ccc(C(C)C(=O)O)cc1 (stereo not drawn) [IBUPROFEN]
Activity [1]: Active
Activity [2]: Active
Activity [4]: Active
Activity [5]: Active
IC50 at 24 h [6]: > 40 µM
fold change (FC) [7]: 1.3
pIC50 [9]: < 4.30

CC(C)Cc1ccc(C(C)C(=O)OCCCCC[P+](c2ccccc2)(c2ccccc2)c2ccccc2)cc1 (stereo not drawn)
Activity [2]: Active
Activity [3]: Active
Activity [4]: Active
Activity [10]: Active
IC50 at 24 h [6]: > 40 µM
Activity [11]: Active
Activity [12]: Active
fold change (FC) [7]: 3.2
Activity [8]: Active
pIC50 [9]: 4.99

COc1ccc([P+](CCCCCOC(=O)C(C)c2ccc(CC(C)C)cc2)(c2ccc(OC)cc2)c2ccc(OC)cc2)cc1 (stereo not drawn)
IC50 at 24 h [6]: > 40 µM
pIC50 [9]: 4.49

Cc1ccc([P+](CCCCCOC(=O)C(C)c2ccc(CC(C)C)cc2)(c2ccc(C)cc2)c2ccc(C)cc2)cc1 (stereo not drawn)
IC50 at 24 h [6]: > 40 µM
pIC50 [9]: 4.59

COc1ccc([P+](CCCCCOC(=O)Cc2c(C)n(C(=O)c3ccc(Cl)cc3)c3ccc(OC)cc23)(c2ccc(OC)cc2)c2ccc(OC)cc2)cc1
IC50 at 24 h [6]: 35.2 µM
pIC50 [9]: 5.35
